These results are taken from the EternaBench riboswitch data.

By apparent Kd is commonly meant a dissociation constant that holds for the conditions of the assay.

This data set has as its system MS2 coat protein. Put plainly: apparent Kd, MS2 coat protein; higher = weaker binding; RNA-MaP array; FMN 200 µM where present. In outline: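 The apparent Kd comes from binding curves fitted cluster by cluster, filtered, and summarised as a median. Those curves followed SNAP-549-labelled MS2 coat protein from 0.7 or 1.5 nM, doubling to 3 µM, on Illumina sequencing-chip clusters where stalled E. coli RNA polymerase had transcribed the designs, without and then with constant ligand. The buffer was 100 mM Tris-HCl pH 7.5, 80 mM KCl, 4 mM MgCl2, BSA, DTT, yeast tRNA and Tween-20, and green signal was normalised to red-channel RNA signal and control-cluster median Fmax.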

[1] abbreviates: designed as: OFF switch for flavin mononucleotide, no ligand.
[2] abbreviates: ligand present: flavin mononucleotide, designed as: OFF switch for flavin mononucleotide.
Where [3] appears, read: designed as: ON switch for flavin mononucleotide, no ligand.
[4] abbreviates: ligand present: flavin mononucleotide, designed as: ON switch for flavin mononucleotide.

In the case of “AAUUAACAUGAGGAUCACCCAUGUGAGGAUAUGGUAUUACUUGGACAGCUAUGAUCUACCAGAAGGCACAUCUA”, the “apparent Kd” value was 0.0244 µM under setting [1] and 0.0448 µM under setting [2].

Turning to “GAUUAACAUGAGGAUCACCCAUGUGAGGAUAUGGAAUGGCUCAUUUUUUGAUUCCCGUCUAGAAGGCACAUCUU”, the “apparent Kd” value reads like this: under setting [1], 0.0718 µM; under setting [2], 0.0838 µM.

Consider “AUUUUAAUAUAGGAUAUCGAAUUUAUUAAUUAUCGAGAAGGAUAAACAUGAGGAUCACCCAUGUGGUAUCAUGG”, for which the “apparent Kd” value under setting [1] was found to be 0.21 µM and the “apparent Kd” value under setting [2] came to 0.274 µM.

For the sequence “GCAGCACACAUUAACAUGAGGAUCACCCAUGUCAAAAGACAUGAGGAUAUGCAUCUGAAGAAGAUGCAGAAGGCAUUGUGCUGC”, the “apparent Kd” value by setting is: under setting [3], 0.467 µM; under setting [4], 0.0242 µM.

For the sequence “GCUUGAGCUGUGAGGAUAUGAGUUCGGAAAUGAGCUUAGAAGGCACAUGAGGAUCACCCAUGUAAGGUUCGAGU”, the “apparent Kd” value is 0.038 µM under setting [1] and 0.0177 µM under setting [2].

Turning to “CCAGACGUAGGAUAUACAUUUGGGUAAUCCCGCGGAAAGAUACAUGAGGAUCACCCAUGUAGAAGGGCGGUAAA”, the “apparent Kd” value is, setting by setting: under setting [1], 0.0311 µM; under setting [2], 0.0211 µM.

For the sequence “UUGCAGUCAUCAGGAUAUAGUAUUACGGCCAUUUAUAUUUUCAUACAUGAGGAUCACCCAUGUCGCUAGAAGGGAUUAUCGAUU”, the “apparent Kd” value under setting [1] came out at 0.0477 µM and the “apparent Kd” value under setting [2] stood at 0.043 µM.

Consider “CAUUAAUUCAUUAUAUUAAUUUUACAGGAUAUGUAACAUGAGGAUCACCCAUGUAUUCUAGGUUAACAGAAGGGUAUUGCUUGU”, for which the “apparent Kd” value under setting [1] was determined as 0.0245 µM and the “apparent Kd” value under setting [2] amounted to 0.0213 µM.

Take “UUGGACGUCGUAGGAUAUGUAGGAUACUCCUACAUGAGGAUCACCCAUGUUGACAUGGAAGAAGGACAGAAGGACGAUGUCCAU”: the “apparent Kd” value was 0.753 µM under setting [3] and 0.0505 µM under setting [4].

With “AAUUUACAGCUAGGAUAUACAUGAGGAUCACCCAUGUAAUGAUCGGAUCUUAUGAUCGUAUCAGUGUAGAAGGAGCAAAUAAGA”, the “apparent Kd” value was determined as 0.0123 µM under setting [1] and 0.0213 µM under setting [2].

For “ACAUGAGGAUCACCCAUGUAGAAUGAAGAAGGUAGAUACUUGAGGAUCACCCAUGUACAUGGGACUAAGGAUAUUCUAAUAAUU”, the “apparent Kd” value reads like this: under setting [3], 0.144 µM; under setting [4], 0.105 µM.

In the case of “UCCUUGUCCUGAGGAUAUCCGCGGUUCCCAAAAGGAGAAGGCAGGACAUGAGGAUCACCCAUGUACCCAGAGAACGUGCAGAGU”, the “apparent Kd” value reads like this: under setting [1], 0.0192 µM; under setting [2], 0.129 µM.

As to “CAAAACAUCUCCGUGUUUGUCGAACAUGAGGAUCACCCAUGUAGAAGGCAUCGCGCGACGCGGGAUGAGGAUAUACGCUGGAUG”, the “apparent Kd” value worked out at 0.00618 µM under setting [1] and 0.0153 µM under setting [2].

Take “AAACAUGUCCGAGGAUAUCUGAGAUUAUUUUCAAGAGAAGGCGGACAUGAGGAUCACCCAUGUCUCUCCUCAUCAACUCCAAAU”: the “apparent Kd” value under setting [1] turned out to be 0.00861 µM and the “apparent Kd” value under setting [2] is 0.0545 µM.

With “AAUAAUAAGGAGGAUAUCGUAUCGGAGACGAUACGAGAAGGCUUAACAUGAGGAUCACCCAUGUUCCUCAAUAA”, the “apparent Kd” value is, setting by setting: under setting [1], 0.035 µM; under setting [2], 0.0767 µM.

As for “AAAAAAAAAACUCAGGAUAUAGAUAAUUGAACAUGAGGAUCACCCAUGUAGUGAAAAAAAAAAAAUUAGAAGGGAGGAAAAAAAAA”, the “apparent Kd” value is, setting by setting: under setting [3], 0.0678 µM; under setting [4], 0.0588 µM.

For “UUUUACAUAGGAUAUAGUUUCUUUUACAUGAGGAUCACCCAUGUCUCUCCUCUCUCUCUUCUAGAAGGAUGUUUCU”, the “apparent Kd” value reads like this: under setting [1], 0.0801 µM; under setting [2], 0.072 µM.

For “UUGAUAUUGUAAGGAUAUACUCUGUGAUGAAGAGUAGAAGGUACUUACAUGAGGAUCACCCAUGUUUAACGAGAUACUAAUCGU”, the “apparent Kd” value is 0.0489 µM under setting [3] and 0.02 µM under setting [4].

Consider “CGUUGUGAAGAGGAUAUCCAACAAAGUUGUCAAGGAGAAGGCUUCACAUGAGGAUCACCCAUGUUAUGCCUUAU”, for which the “apparent Kd” value amounted to 0.0182 µM under setting [1] and 0.0802 µM under setting [2].

As to “AGUGUGUGGCAGGAUAUUCUGUUGGUUCGGGCAGAAGAAGGGUCUACAUGAGGAUCACCCAUGUAAGCGGUUGA”, the “apparent Kd” value reads like this: under setting [1], 0.205 µM; under setting [2], 0.486 µM.

On to “CCCGACUAGAAGUCGGUACGGAGGAGAAGGCGCCUCCUGGGUCCACAUGAGGAUCACCCAUGUGGCGAGGAUAUCCUCAGUUUU”, for which the “apparent Kd” value under setting [1] was found to be 0.0142 µM and the “apparent Kd” value under setting [2] worked out at 0.074 µM.

Take “ACGGCUGUCAGAGGAUAUGGUUACAUGAGGAUCACCCAUGUCAAGGGUCUAACUAAGUAUAGCUACUAGAAGGCUGAUGGCCGA”: the “apparent Kd” value is, setting by setting: under setting [1], 0.158 µM; under setting [2], 0.107 µM.

As to “CCAGGCUGUGUGAGGAUAUGCUGGUCCUUGGAUCAGCAGAAGGCACAUGAGGAUCACCCAUGUGAGUAGCUUGG”, the “apparent Kd” value reads like this: under setting [1], 0.0162 µM; under setting [2], 0.0622 µM.

Turning to “GGACGUCACAUUCACAUGAGGAUCACCCAUGUCAAAAGACAUGAGGAUAUGGAUCCUAAUUGGAUCCAGAAGGCAUGGACGUCC”, the “apparent Kd” value runs as follows: under setting [3], 1.14 µM; under setting [4], 0.0706 µM.

As for “CCUAAGGAGGCAGGAUAUAGUGUGGUGGCCGGGCUCCCACGGCGAGCGGCACUAGAAGGGUCGUUACAUGAGGAUCACCCAUGU”, the “apparent Kd” value runs as follows: under setting [3], 0.0127 µM; under setting [4], 0.0116 µM.

As for “GGGCCACAUGAGGAUCACCCAUGUAAACCCGUGCUCAGGGCACAGGAUAUGGGCCUGGAUGAGGCCCAGAAGGGUGGUCUGGCC”, the “apparent Kd” value under setting [3] was 0.0401 µM and the “apparent Kd” value under setting [4] was found to be 0.0163 µM.

For “AUCAGCUCGUCAGGAUAUACGUCACUGCGUCAGAAGUGUGGUAAGAUCACAUGAGGAUCACCCAUGUAGAAGGGACGAGCUGAU”, the “apparent Kd” value reads like this: under setting [1], 0.0234 µM; under setting [2], 0.253 µM.

Consider “AAUUAGGUCACAGGAUAUACAACAACCAAUGCUGUAGAAGGGUGACACAUUCUUUGCUGACAUGAGGAUCACCCAUGUAACCAC”, for which the “apparent Kd” value reads like this: under setting [3], 0.0693 µM; under setting [4], 0.0112 µM.

For “AAAGCACGAGGAUAUACAUGAGGAUCACCCAUGUAUAACCAACAUAGGUGAUCCUCAUGUAGAAGGCGUGCAAA”, the “apparent Kd” value under setting [1] was determined as 0.0186 µM and the “apparent Kd” value under setting [2] is 0.0184 µM.

For the sequence “UGGACGACCCGAGGAUAUCAAAGGCCCGGGUAAGUUCCUCAGACAUGAGGAUCACCCAUGUUAAAUGAGAAGGCGGGUAGCCGA”, the “apparent Kd” value by setting is: under setting [1], 0.203 µM; under setting [2], 0.268 µM.

“AGAAAUUAGUGAGGAUAUGCAUAAUAUUUAGCUGCAGAAGGCACGGACCACAAGACAUGAGGAUCACCCAUGUGGAAUAUAGAU”: the “apparent Kd” value under setting [1] is 0.0201 µM and the “apparent Kd” value under setting [2] stood at 0.0234 µM.

“CGCCAUCCCGUUGGCGUGAGGAUACCAGAAGGGACGAUCUCACAUGAGGAUCACCCAUGUUAUAGUCAGGAUAUGGGUUCAUCA”: the “apparent Kd” value under setting [3] is 0.135 µM and the “apparent Kd” value under setting [4] turned out to be 0.0142 µM.

On to “GAAGCAUGCAAUAACAUGAGGAUCACCCAUGUGAAAACACGUGAGGAUAUUGAUCUGAAGAAGAUCGAGAAGGCACCGUGCUAA”, for which the “apparent Kd” value amounted to 0.0134 µM under setting [3] and 0.00992 µM under setting [4].

For “GGUGGACAUGAGGAUCACCCAUGUGAGGAUAUCGGCUAUCUACUCGCUGACGGCUGCUCGAGAAGGCACAUUGU”, the “apparent Kd” value under setting [1] is 0.0707 µM and the “apparent Kd” value under setting [2] amounted to 0.107 µM.

On to “GAUAAUAUAGGAUAUACAUGAGGAUCACCCAUGUCCCGAUAUUAGGAGGACCUCCUCGGUAGAAGGAUAUGUGC”, for which the “apparent Kd” value worked out at 0.129 µM under setting [1] and 0.131 µM under setting [2].

Turning to “CCAUAAAGGUAGGAUAUCGAUUUUAAUUAAUAUCGAGAAGGGUCAACAUGAGGAUCACCCAUGUCAGCAUGUAA”, the “apparent Kd” value reads like this: under setting [1], 0.0609 µM; under setting [2], 0.0587 µM.
